Experimental data as given in PubChem BioAssay AID2648 (Johns Hopkins Ion Channel Center, 2010).
About 1,100 (0.35%) of roughly 310,000 compounds were called active.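 Rule for the calls: active = fluorescence ratio B-score, a plate-corrected score, at least three library SD, with initial intensity B-score within 5 SD; inactive = the rest.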 Shown is part of a subset that was picked to be rich in actives.

These compounds were tested against Potassium voltage-gated channel subfamily KQT member 1 (Homo sapiens) (UniProt P51787) (assay: human KCNQ1 current enhancers – cell-based, thallium flux, high-throughput, primary screen (AID 2648)). Settings: CHO-K1 KCNQ1, thallium flux FluxOR fluorescence, at 10 µM; stronger effect = higher value.
Potassium voltage-gated channel subfamily KQT member 1 (Homo sapiens), sequence (P51787 whole entry, looked up): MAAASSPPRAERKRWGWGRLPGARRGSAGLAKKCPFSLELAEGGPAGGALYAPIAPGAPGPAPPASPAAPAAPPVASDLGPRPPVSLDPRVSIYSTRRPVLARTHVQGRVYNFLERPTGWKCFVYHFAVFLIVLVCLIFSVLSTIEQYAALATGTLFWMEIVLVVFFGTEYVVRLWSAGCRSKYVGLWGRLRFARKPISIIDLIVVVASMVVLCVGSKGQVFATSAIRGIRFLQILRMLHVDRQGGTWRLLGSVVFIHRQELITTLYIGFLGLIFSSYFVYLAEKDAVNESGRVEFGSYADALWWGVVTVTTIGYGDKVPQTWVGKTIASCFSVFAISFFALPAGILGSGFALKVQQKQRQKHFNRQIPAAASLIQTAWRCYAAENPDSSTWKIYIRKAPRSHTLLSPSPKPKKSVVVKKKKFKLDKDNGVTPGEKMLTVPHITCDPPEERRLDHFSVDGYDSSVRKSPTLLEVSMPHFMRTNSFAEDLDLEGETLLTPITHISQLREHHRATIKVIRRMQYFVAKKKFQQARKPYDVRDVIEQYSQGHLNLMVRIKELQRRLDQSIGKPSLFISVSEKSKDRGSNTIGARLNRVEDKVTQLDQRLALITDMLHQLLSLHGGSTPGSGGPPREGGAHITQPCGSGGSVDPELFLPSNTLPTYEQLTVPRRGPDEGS
How it was run: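 System: Stable KCNQ1 CHO-K1 line | Incubation: 90 min dye loading and 20 min compound exposure, both at room temperature | Measure: Ratio B score | Medium: Assay buffer for compound exposure, DMSO matched across wells | Compound dosing: Single-concentration screen | Probe or stimulus: K+/Tl+ depolarizing stimulus | Measured by: Kinetic FluxOR fluorescence, 10 s baseline plus 110 s post-stimulus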
For `[O-][n+]1c2c(nn1-c1ccc(Cl)c(Cl)c1)-c1nonc1CC2`, the B-score was “inactive”.
For `COc1cccc2sc(N(CCCN(C)C)C(=O)C(c3ccccc3)c3ccccc3)nc12`, the B-score was “inactive”.
`O=C(c1ccc(F)cc1)c1cn(Cc2ccc(F)cc2)c2cc3c(cc2c1=O)OCCO3` was tested, and the B-score was “inactive”.
For `CCOC(=O)CN(C(=O)COc1nc(-c2ccccc2)cc(C)c1C#N)c1ccc(F)cc1`, the B-score was “inactive”.
With `NC(=O)c1c(Nc2nc3c(F)cccc3s2)sc2c1CCCC2` the B-score was “inactive”.
`CCOc1cc(C)c(S(=O)(=O)NCc2ccccn2)cc1C` was tested, and the B-score was “inactive”.
For `Cc1c(N=Nc2ccc(N(C)C)cc2)c(=O)n(-c2ccccc2)n1C`, the B-score was “inactive”.
With `Cc1cccc(NC(=O)NC(=S)NC(=O)c2ccccc2)c1` the B-score was “inactive”.
For `CC(C)(C)c1ccc(Cn2nnc3c(=O)[nH]c(C4CCCN(C(=O)c5ccco5)C4)nc32)cc1` (stereo not drawn), the B-score was “inactive”.
`COc1ccc(C(=O)C2CCCN(C(=O)c3cnsn3)C2)c(C)c1` (stereo not drawn) was tested, and the B-score was “inactive”.
With `COc1cccc2sc(NNC(=O)c3nc4ccccc4s3)nc12` the B-score was 28 (active).
In the case of `COC(=O)c1ccccc1NC(=O)C1CCN(S(=O)(=O)c2cc(OC)ccc2OC)CC1`, the B-score is reported as “inactive”.
In the case of `O=[N+]([O-])c1ccccc1S(=O)(=O)Nc1cccc2cccnc12`, the B-score is reported as “inactive”.
`CN(Cc1cccs1)C(=O)Cc1c[nH]c2ccccc12` was tested, and the B-score was “inactive”.
For `O=C(Nc1nnc(-c2ccc(Cl)cc2)o1)c1ccccc1Br`, the B-score was 8 (active).
With `COc1ccc(-n2cc(-c3ccccc3)c3c(=S)nc[nH]c32)cc1` the B-score was 8 (active).
For `Cc1cc(Nc2cc(N3CCN(C)CC3)nc(Sc3ccc(NC(=O)C4CC4)cc3)n2)n[nH]1`, the B-score was 7 (active).
For `Cc1c(C(=O)NC(C)C2CC3CCC2C3)cccc1[N+](=O)[O-]` (stereo not drawn), the B-score was “inactive”.
With `O=C(Oc1ccc(Br)cc1)c1cccnc1` the B-score was “inactive”.
In the case of `Cc1ccc(O)c(NC(=O)COc2cc(C)ccc2C)c1`, the B-score is reported as “inactive”.
`O=c1/c(=C/c2ccc(CNS(=O)(=O)c3ccccc3)o2)sc2n1CCN=2` was tested, and the B-score was “inactive”.
`COc1ccc(C(=O)NC(=S)NNC(=O)c2c(-c3ccccc3)noc2C)cc1` was tested, and the B-score was “inactive”.
In the case of `OC(CNC1CCCC1)COc1ccc(F)cc1` (stereo not drawn), the B-score is reported as “inactive”.
